From ChEMBL document CHEMBL1687689, “Concise syntheses of the abyssinones and discovery of new inhibitors of prostate cancer and MMP-2 expression” (2010)
Calls of active or inactive are those of the source. No cut-off for these calls is given here.

Assays:
PC-3M [1] = experiment: (§1) Cytotoxicity in human PC3M cells assessed as inhibition of cell proliferation upto 50 uM after 3 days by MTT assay; type: functional
Method in brief: (§2)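 Metastatic variant PC3-M human prostate cancer cells in exponential growth exposed 3 days to 0−50 μM of each racemate or enantiomer; viability by MTT, absorbance at 540 nm. CC50 derived from the concentration-response. For the 50 μM readout, absorbance at 72 h compared with untreated cells at the start (t = 0 h).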

[2] = Cytotoxicity in human PC3M cells assessed as inhibition of cell proliferation after 3 days by MTT assay; type: functional; settings: PC-3M, 72 h; method in brief: as §2
[3] = as §1; type: functional, PC-3M; method in brief: as §2
PC-3M [4] = experiment: Inhibition of MMP-2 mRNA expression in human PC3M cells at 3 uM after 3 days by qRT-PCR analysis relative to untreated control; type: functional; settings: 72 h

Row | SMILES | inhibition (PC-3M [1]) | CC50 [2] | fold change (FC) [3] | inhibition at 3 µM (PC-3M [4])
1 | CC1(C)C=Cc2cc(C3CC(=O)c4ccc(O)cc4O3)ccc2O1 (racemic) | Active | – | – | –
2 | CC(C)=CCc1cc([C@H]2CC(=O)c3ccc(O)cc3O2)ccc1O | Active | – | – | –
3 | CC(C)=CCc1cc(C2CC(=O)c3ccc(O)cc3O2)cc2c1OC(C)(C)C=C2 (racemic) | Active | 57 µM | – | –
4 | CC1(C)C=Cc2cc([C@H]3CC(=O)c4ccc(O)cc4O3)ccc2O1 | Active | – | – | –
5 | COc1c(CC=C(C)C)cc([C@@H]2CC(=O)c3ccc(O)cc3O2)cc1CC=C(C)C | Active | 12 µM | 2 | –
6 | CC(C)=CCc1cc([C@H]2CC(=O)c3ccc(O)cc3O2)cc2c1OC(C)(C)C=C2 | Active | 42 µM | – | 65%
7 | CC1(C)C=Cc2cc([C@@H]3CC(=O)c4ccc(O)cc4O3)ccc2O1 | Active | – | – | –
8 | COc1c(CC=C(C)C)cc(C2CC(=O)c3ccc(O)cc3O2)cc1CC=C(C)C (racemic) | Active | 33 µM | – | –
9 | CC(C)=CCc1cc([C@@H]2CC(=O)c3ccc(O)cc3O2)ccc1O | Active | – | – | –
10 | CC(C)=CCc1cc(C2CC(=O)c3ccc(O)cc3O2)ccc1O (racemic) | Active | – | – | –
11 | COc1c(CC=C(C)C)cc([C@H]2CC(=O)c3ccc(O)cc3O2)cc1CC=C(C)C | Active | 46 µM | – | –
